From ChEMBL document CHEMBL4706601, “The endocannabinoid system dual-target ligand N-cycloheptyl-1,2-dihydro-5-bromo-1-(4-fluorobenzyl)-6-methyl-2-oxo-pyridine-3-carboxamide improves disease severity in a mouse model of multiple sclerosis” (Eur J Med Chem, 2020) come the findings set out here.

The target of test [1] is T1, Monoacylglycerol lipase ABHD6 (Homo sapiens, UniProt Q9BV23).
T1 sequence (Q9BV23 whole entry): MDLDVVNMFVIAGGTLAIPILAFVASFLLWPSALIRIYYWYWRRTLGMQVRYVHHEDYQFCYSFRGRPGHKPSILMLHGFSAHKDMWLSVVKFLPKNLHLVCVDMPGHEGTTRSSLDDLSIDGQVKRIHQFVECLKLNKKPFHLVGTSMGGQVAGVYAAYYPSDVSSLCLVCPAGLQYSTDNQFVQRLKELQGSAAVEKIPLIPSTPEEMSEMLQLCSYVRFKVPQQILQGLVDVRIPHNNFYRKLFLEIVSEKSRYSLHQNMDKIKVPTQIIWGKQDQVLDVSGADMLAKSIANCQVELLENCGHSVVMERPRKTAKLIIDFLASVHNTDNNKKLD
Kind of test: Inhibition of human ABHD6 expressed in HEK293 cells using 2-OG as substrate preincubated for 30 mins followed by substrate addition and measured after 5 mins by liquid scintillation spectroscopy. It is filed as cell-based. The method, boiled down:
(§1)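 Homogenates (40 µg) from HEK293 stably expressing hABHD6 or hABHD12 pre-incubated with compound 30 min at 37 °C in […], 0.1% BSA, pH 7.6; then 10 μM 2-OG for 5 min at 37 °C. Aqueous phase tritium counted after CHCl3:MeOH stop; no-enzyme blanks and non-transfected HEK293 hydrolysis subtracted. Controls WWL70 10 μM, THL 20 μM.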

In the next test the target is Cannabinoid receptor 1 (Homo sapiens, UniProt P21554). Kind of test: Displacement of [3H]CP55940 from recombinant human CB1R expressed in CHO cell membranes incubated for 90 mins. The arrangement: species or system Membrane. In general terms: Loss of bound radioactivity is the signal in a displacement assay; it reports binding, not function.
Cannabinoid receptor 1, sequence (P21554 whole entry): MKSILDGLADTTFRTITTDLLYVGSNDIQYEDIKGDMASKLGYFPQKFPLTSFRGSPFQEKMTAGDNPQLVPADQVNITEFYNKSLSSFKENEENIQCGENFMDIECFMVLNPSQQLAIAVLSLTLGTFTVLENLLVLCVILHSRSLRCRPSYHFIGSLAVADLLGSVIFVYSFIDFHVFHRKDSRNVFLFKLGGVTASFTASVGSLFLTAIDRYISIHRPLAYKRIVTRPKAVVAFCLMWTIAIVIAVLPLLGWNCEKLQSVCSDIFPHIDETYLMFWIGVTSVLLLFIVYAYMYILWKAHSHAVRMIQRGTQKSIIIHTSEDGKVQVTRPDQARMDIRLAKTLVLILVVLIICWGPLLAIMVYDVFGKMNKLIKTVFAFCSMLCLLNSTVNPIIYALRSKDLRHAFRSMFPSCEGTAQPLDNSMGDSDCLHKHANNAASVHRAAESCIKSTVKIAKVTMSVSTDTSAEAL
Test [2] deals with Mus musculus. Kind of test: In vivo agonist activity at CB1R in BALB/c mouse assessed as catalpesy-like behaviour by measuring increase in immobility time at 5 mg/kg, ip measured after 1 hr by bar test. It is filed as functional, organism-based. The method, boiled down: (§2)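 BALB/c mice given 5 mg/kg i.p. in DMSO (20 µL), tested 1 h later. Rectal temperature change from basal; catalepsy by bar test (4 cm bar, 120 s cut-off); locomotion by rotarod latency to fall at 4 rpm (120 s cut-off, 3 trials); analgesia by hot plate at 54-56 °C, first paw lick or shake. n = 5-20 per group.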

In a further test the target is T2, Monoglyceride lipase (Homo sapiens, UniProt Q99685).
T2 sequence (Q99685 whole entry): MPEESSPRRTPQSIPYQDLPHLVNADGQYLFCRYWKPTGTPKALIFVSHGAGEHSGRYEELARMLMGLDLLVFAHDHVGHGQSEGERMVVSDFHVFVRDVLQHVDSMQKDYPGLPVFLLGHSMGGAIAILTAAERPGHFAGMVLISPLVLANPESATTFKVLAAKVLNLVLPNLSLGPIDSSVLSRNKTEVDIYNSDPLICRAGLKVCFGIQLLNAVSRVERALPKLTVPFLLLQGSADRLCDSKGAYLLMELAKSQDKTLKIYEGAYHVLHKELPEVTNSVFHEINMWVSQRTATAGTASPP
Kind of test: Inhibition of MAGL in human U937 cells using [glycerol-1,2,3-3H]2-OG as substrate preincubated for 15 mins followed by substrate addition and measured after 15 mins by liquid scintillation spectroscopy. It counts as cell-based, U-937. The method, boiled down:
(§3)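 Intact U937 cells, 10^6 per condition, pre-incubated with compound 15 min at 37 °C with shaking (screen at 10 μM; full curves for hits). Substrate: 1 μM AEA with 1 nM [3H]AEA (FAAH) or 10 μM 2-OG with 5 nM [3H]2-OG (MAGL), 15 min at 37 °C. Stopped with CHCl3:MeOH 1:1, aqueous tritium counted; mean ± SD, ≥3 experiments in triplicate.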

Test [3] has as its system Mus musculus. Kind of test: In vivo agonist activity at CB1R in BALB/c mouse assessed as reduction in body temperature at 5 mg/kg, ip measured after 1 hr by tetrad test. It counts as functional, organism-based. The method, boiled down: as §2
Test [4] deals with T3, Fatty-acid amide hydrolase 1 (Homo sapiens, UniProt O00519).
T3 sequence (O00519 whole entry): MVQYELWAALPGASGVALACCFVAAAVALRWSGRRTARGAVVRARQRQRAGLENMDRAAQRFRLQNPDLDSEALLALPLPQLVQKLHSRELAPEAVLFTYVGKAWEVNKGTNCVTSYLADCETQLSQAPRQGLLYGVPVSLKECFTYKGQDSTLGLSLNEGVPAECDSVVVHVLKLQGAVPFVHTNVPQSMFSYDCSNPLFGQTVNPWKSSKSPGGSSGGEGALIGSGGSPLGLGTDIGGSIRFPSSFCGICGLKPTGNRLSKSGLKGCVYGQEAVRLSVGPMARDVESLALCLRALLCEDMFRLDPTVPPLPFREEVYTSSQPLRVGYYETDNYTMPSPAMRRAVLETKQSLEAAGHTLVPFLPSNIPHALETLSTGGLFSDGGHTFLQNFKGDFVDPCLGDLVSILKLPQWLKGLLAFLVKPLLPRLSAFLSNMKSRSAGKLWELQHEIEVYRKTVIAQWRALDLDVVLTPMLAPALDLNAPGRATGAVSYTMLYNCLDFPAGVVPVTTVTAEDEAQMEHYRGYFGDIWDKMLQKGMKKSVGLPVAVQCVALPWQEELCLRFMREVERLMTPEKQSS
The test can be described thus: Inhibition of FAAH in human U937 cells using [ethanolamine-1-3H]AEA as substrate preincubated for 15 mins followed by substrate addition and measured after 15 mins by liquid scintillation spectroscopy. It counts as cell-based, U-937. The method, boiled down: as §3

Test [5] relates to Mus musculus. The test can be described thus: In vivo agonist activity at CB1R in BALB/c mouse assessed as induction of analgesia at 5 mg/kg, ip measured after 1 hr by hotplate test. It counts as functional, organism-based. In outline:
as §2

For another test, the target named is Cannabinoid receptor 2 (Homo sapiens, UniProt P34972). The test can be described thus: Displacement of [3H]CP55940 from recombinant human CB2R expressed in CHO cell membranes incubated for 90 mins. Set-up: species or system Membrane.
Cannabinoid receptor 2, sequence (P34972 whole entry): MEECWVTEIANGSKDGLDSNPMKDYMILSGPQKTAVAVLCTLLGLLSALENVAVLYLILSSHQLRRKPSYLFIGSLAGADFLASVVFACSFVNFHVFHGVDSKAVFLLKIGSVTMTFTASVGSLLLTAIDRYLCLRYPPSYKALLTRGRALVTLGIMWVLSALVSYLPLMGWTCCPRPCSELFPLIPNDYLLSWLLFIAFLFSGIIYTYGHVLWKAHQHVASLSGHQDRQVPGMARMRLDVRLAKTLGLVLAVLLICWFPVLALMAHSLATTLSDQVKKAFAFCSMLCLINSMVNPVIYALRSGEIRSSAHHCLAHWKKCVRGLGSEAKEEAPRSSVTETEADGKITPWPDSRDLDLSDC
The target of test [6] is T4, Lysophosphatidylserine lipase ABHD12 (Homo sapiens, UniProt Q8N2K0).
T4 sequence (Q8N2K0 whole entry): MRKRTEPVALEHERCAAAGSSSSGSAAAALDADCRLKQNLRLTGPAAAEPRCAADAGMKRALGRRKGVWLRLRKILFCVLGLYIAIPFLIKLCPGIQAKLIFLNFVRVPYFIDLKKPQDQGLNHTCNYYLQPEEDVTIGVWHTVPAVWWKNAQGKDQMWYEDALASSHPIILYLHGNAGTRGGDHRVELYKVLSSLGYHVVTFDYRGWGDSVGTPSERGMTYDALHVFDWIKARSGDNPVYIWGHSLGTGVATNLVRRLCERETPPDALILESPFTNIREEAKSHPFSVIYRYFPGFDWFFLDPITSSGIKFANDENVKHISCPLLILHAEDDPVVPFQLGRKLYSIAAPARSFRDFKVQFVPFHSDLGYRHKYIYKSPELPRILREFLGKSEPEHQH
The test can be described thus: Inhibition of human ABHD12 expressed in HEK293 cells using 2-OG as substrate preincubated for 30 mins followed by substrate addition and measured after 5 mins by liquid scintillation spectroscopy. It is filed as cell-based. In outline: as §1

Test [7] concerns Mus musculus. Kind of test: In vivo agonist activity at CB1R in BALB/c mouse assessed as reduction in spontaneous locomotion at 5 mg/kg, ip measured after 1 hr by rotarod test. It is filed as functional, organism-based. The method, boiled down: as §2
(In general: In the rotarod test animals must keep their balance on a rotating rod.)

The source made the active and inactive calls.

Usually IC50 stands for the concentration at which inhibition is half-maximal. One may read the Ki as the equilibrium dissociation constant of an inhibitor or competing ligand from its target. In the case of `Cc1c(Br)cc(C(=O)NC2CCCCCC2)c(=O)n1Cc1ccc(F)cc1`, the IC50 in test [1] is greater than 10000 nM; at Monoglyceride lipase it was greater than 10 µM; in [4], 5.9 µM; in [6], greater than 10 µM. For the same molecule, the Ki on Cannabinoid receptor 1 came to 2.9 nM; on Cannabinoid receptor 2 it was 1.5 nM. Also, the result with Mus musculus [2], in the test on Mus musculus [3], in the test on Mus musculus [5] and with Mus musculus [7] was Active.

With `COc1ccc(-c2cc(C(=O)NC3CCCCCC3)c(=O)n(Cc3ccc(F)cc3)c2C)cc1`, the IC50 in test [1] was 530 nM; against Monoglyceride lipase it was greater than 10 µM; in test [4], 2 µM; in [6], greater than 10 µM. In addition, the Ki worked out at 9.8 nM on Cannabinoid receptor 1 and 26.2 nM on Cannabinoid receptor 2. In addition, the outcome in the test on Mus musculus [2], in the test on Mus musculus [3], with Mus musculus [5] and with Mus musculus [7] was inactive.
